Test results taken from ChEMBL document CHEMBL2331076, “Pyridone alkaloids from a marine-derived fungus, Stagonosporopsis cucurbitacearum, and their activities against azole-resistant Candida albicans” (2013).
Values after ≈ are worked out from the molar mass of the structure shown.

Assays:
Assay type in all cases: functional
[1] = tested on: Nakaseomyces glabratus; assay: Antifungal activity against Candida glabrata J 92 by CLSI M27-A2 microdilution method
Summary of the method: (§1)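 Broth microdilution per CLSI M27-A2, run in triplicate. Panel: azole-resistant C. albicans J2-36 (resistant to fluconazole, itraconazole, voriconazole), azole-sensitive C. albicans J1-97, C. glabrata J-92, Cryptococcus neoformans MPU-B. Quality control was run on each testing day with reference strains, including C. albicans ATCC 90028.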

[2] = tested on: Cryptococcus neoformans; assay: Antifungal activity against Cryptococcus neoformans MPU-B by CLSI M27-A2 microdilution method; summary of the method: as §1
[3] = tested on: Candida albicans; assay: Antifungal activity against azole-sensitive Candida albicans J1-97 by CLSI M27-A2 microdilution method; summary of the method: as §1
[4] = tested on: Candida albicans; assay: Antifungal activity against azole-resistant Candida albicans J2-36 by CLSI M27-A2 microdilution method

SMILES: C[C@@H]1CC[C@H]2[C@H](C(=O)c3c(O)c(C4(O)CCC(=O)CC4O)c[nH]c3=O)[C@H](C)C=C[C@@H]2C1 (stereo partly specified) [DIDYMELLAMIDE D]
- MIC [1]: > 25 µg/mL
- MIC [2]: > 25 µg/mL
- MIC [3]: > 25 µg/mL
- MIC [4]: > 25 µg/mL

SMILES: C[C@@H]1CC[C@H]2[C@H](C(=O)c3c(O)c(-c4ccc(O)cc4)c[nH]c3=O)[C@H](C)C=C[C@@H]2C1 [DIDYMELLAMIDE B]
- MIC [1]: > 25 µg/mL
- MIC [2]: 6.3 µg/mL (≈ 16 µM)
- MIC [3]: > 25 µg/mL
- MIC [4]: > 25 µg/mL

SMILES: C[C@@H]1CC[C@H]2[C@H](C(=O)c3c(O)c(C4(O)C=CC(=O)CC4)c[nH]c3=O)[C@H](C)C=C[C@@H]2C1 (stereo partly specified) [DIDYMELLAMIDE C]
- MIC [1]: > 25 µg/mL
- MIC [2]: > 25 µg/mL
- MIC [3]: > 25 µg/mL
- MIC [4]: > 25 µg/mL

SMILES: C[C@@H]1CC[C@H]2[C@H](C(=O)c3c(O)c([C@]4(O)CCC(=O)[C@@H]5O[C@@H]54)cn(O)c3=O)[C@H](C)C=C[C@@H]2C1 [DIDYMELLAMIDE A]
- MIC [1]: 3.1 µg/mL (≈ 6.99 µM)
- MIC [2]: 1.6 µg/mL (≈ 3.61 µM)
- MIC [3]: 3.1 µg/mL (≈ 6.99 µM)
- MIC [4]: 3.1 µg/mL (≈ 6.99 µM)
